We go through three molecules from ChEMBL document CHEMBL1124186, “Synthesis and evaluation of tylosin-related macrolides modified at the aldehyde function: a new series of orally effective antibiotics” (1988).

The subject of assay [1] is Mus musculus. As to the kind of experiment: Peripheral plasma levels in mice after oral administration of 50 mg/kg dose for 0.25 hr. In kind it is functional, organism-based. More on the design: dose 50 mg/kg. An outline of the steps: (§1)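 Mice were given the compound orally and sampled for peripheral plasma at each time point. Plasma was assayed microbiologically against Micrococcus luteus seeded in Antibiotic Medium 1. Inhibition zone sizes were read, and concentrations were calculated from each compound's own standard curve. Each value is the mean of five mice per time point.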

Assay [2] concerns Mus musculus. As to the kind of experiment: Peripheral plasma levels in mice after oral administration of 50 mg/kg dose for 1 hr. The class given is functional, organism-based. The arrangement: dose 50 mg/kg. The method, boiled down:
as §1

In assay [3] the test system is Mus musculus. As to the kind of experiment: Peripheral plasma levels in mice after oral administration of 100 mg/kg dose for 0.25 hr. More on the design: dose 100 mg/kg. The class given is functional, organism-based. The method, boiled down:
as §1

Assay [4] relates to Mus musculus. As to the kind of experiment: Peripheral plasma levels in mice after oral administration of 50 mg/kg dose for 0.5 hr. The arrangement: dose 50 mg/kg. The class given is functional, organism-based. The method, boiled down: as §1
The subject of assay [5] is Rattus norvegicus. As to the kind of experiment: Peripheral plasma levels in rats after oral administration of 100 mg/kg dose for 1 hr. The class given is functional, organism-based. More on the design: dose 100 mg/kg. An outline of the steps: (§2)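 Rats received 100 mg/kg orally and were sampled for peripheral plasma. Concentrations were measured by Micrococcus luteus agar-diffusion microbiological assay in Antibiotic Medium 1, with zone sizes converted using the standard curve for the appropriate compound. Each value is the average of three rats per time point.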

The subject of assay [6] is Streptococcus pyogenes. As to the kind of experiment: In vivo effective dose against experimental infections in rodent caused by Streptococcus pyogenes C203 when administered orally. In kind it is functional. Particulars: po.
A further assay deals with Haemophilus influenzae. As to the kind of experiment: In vitro antimicrobial activity against Haemophilus influenzae. The class given is functional.
Assay [7] relates to Staphylococcus epidermidis. As to the kind of experiment: In vitro antimicrobial activity against Staphylococcus epidermidis EPI1. In kind it is functional.
The test system of another assay is Enterococcus faecium. As to the kind of experiment: In vitro antimicrobial activity against Streptococcus faecium X66. The class given is functional, streptococcus fae-cium.
The subject of the next assay is Streptococcus pneumoniae. As to the kind of experiment: In vitro antimicrobial activity against Streptococcus pneumoniae. The class given is functional.
Assay [8] has as its system Streptococcus pyogenes. As to the kind of experiment: In vitro antimicrobial activity against Streptococcus pyogenes C203. In kind it is functional.
In assay [9] the test system is Rattus norvegicus. As to the kind of experiment: Peripheral plasma levels in rats after oral administration of 100 mg/kg dose for 0.25 hr. The class given is functional, organism-based. More on the design: dose 100 mg/kg. An outline of the steps:
as §2

In assay [10] the test system is Rattus norvegicus. As to the kind of experiment: Peripheral plasma levels in rats after oral administration of 100 mg/kg dose for 2 hr. In kind it is functional, organism-based. The arrangement: dose 100 mg/kg. An outline of the steps: as §2
Assay [11] deals with Streptococcus pyogenes. As to the kind of experiment: In vivo effective dose against experimental infections in rodent caused by Streptococcus pyogenes C203 when administered sc. The class given is functional.
In the next assay the test system is Staphylococcus aureus. As to the kind of experiment: In vitro antimicrobial activity against Staphylococcus aureus X1. The class given is functional.
In assay [12] the test system is Mus musculus. As to the kind of experiment: Peripheral plasma levels in mice after oral administration of 100 mg/kg dose for 0.5 hr. In kind it is functional, organism-based. More on the design: dose 100 mg/kg. The method, boiled down: as §1
Assay [13] deals with Rattus norvegicus. As to the kind of experiment: Peripheral plasma levels in rats after oral administration of 100 mg/kg dose for 4 hr. The class given is functional, organism-based. The arrangement: dose 100 mg/kg. The method, boiled down:
as §2

The subject of assay [14] is Rattus norvegicus. As to the kind of experiment: Peripheral plasma levels in rats after oral administration of 100 mg/kg dose for 0.5 hr. In kind it is functional, organism-based. The arrangement: dose 100 mg/kg. An outline of the steps:
as §2

Assay [15] concerns Mus musculus. As to the kind of experiment: Peripheral plasma levels in mice after oral administration of 50 mg/kg dose for 2 hr. The class given is functional, organism-based. The arrangement: dose 50 mg/kg. An outline of the steps:
as §1

Assay [16] deals with Mus musculus. As to the kind of experiment: Peripheral plasma levels in mice after oral administration of 100 mg/kg dose for 1 hr. More on the design: dose 100 mg/kg. In kind it is functional, organism-based. An outline of the steps:
as §1

The subject of another assay is Cutibacterium acnes. As to the kind of experiment: In vitro antimicrobial activity against anaerobic bacteria propionibacterium acnes 79. The class given is functional.
The next assay has as its system Phocaeicola vulgatus. As to the kind of experiment: In vitro antimicrobial activity against anaerobic bacteria bacteroides vulgatus 1211. In kind it is functional.
The next assay relates to Clostridium septicum. As to the kind of experiment: In vitro antimicrobial activity against anaerobic bacteria clostridium septicum 1128. The class given is functional.
A short description of assay [17]: In vitro antimicrobial activity against anaerobic bacteria peptostreptococcus intermedius 1264. The class given is functional.
The test system of the next assay is Chlamydia trachomatis. As to the kind of experiment: In vitro antimicrobial activity against chlamydia trachomatis. In kind it is functional.
For another assay, the system named is Collinsella aerofaciens. As to the kind of experiment: In vitro antimicrobial activity against anaerobic bacteria eubacterium aerofaciens 1235. In kind it is functional.
The subject of assay [18] is Bacteroides fragilis. As to the kind of experiment: In vitro antimicrobial activity against anaerobic bacteria bacteroides fragilis 1877. In kind it is functional.
For assay [19], the system named is Peptoniphilus asaccharolyticus. As to the kind of experiment: In vitro antimicrobial activity against anaerobic bacteria peptococcus asaccharolyticus 1302. In kind it is functional.
Assay [20] relates to Prevotella melaninogenica. As to the kind of experiment: In vitro antimicrobial activity against anaerobic bacteria bacteroides melaninogenicus 2736. In kind it is functional.
For assay [21], the system named is Bacteroides thetaiotaomicron. As to the kind of experiment: In vitro antimicrobial activity against anaerobic bacteria bacteroides thetaiotaomicron 1438. In kind it is functional.
For a further assay, the system named is Fusobacterium. As to the kind of experiment: In vitro antimicrobial activity against anaerobic bacteria fusobacterium symbiosum 1470. In kind it is functional.
In assay [22] the test system is Bacteroides fragilis. As to the kind of experiment: In vitro antimicrobial activity against anaerobic bacteria bacteroides fragilis 111. The class given is functional.
The subject of assay [23] is Fusobacterium necrophorum. As to the kind of experiment: In vitro antimicrobial activity against anaerobic bacteria usobacterium necrophorum 6054A. The class given is functional.
The subject of another assay is Anaerococcus prevotii. As to the kind of experiment: In vitro antimicrobial activity against anaerobic bacteria peptococcus prevoti 1281. The class given is functional.
The subject of assay [24] is Prevotella melaninogenica. As to the kind of experiment: In vitro antimicrobial activity against anaerobic bacteria bacteroides melaninogenicus 1856,. The class given is functional.
Assay [25] deals with Peptostreptococcus anaerobius. As to the kind of experiment: In vitro antimicrobial activity against anaerobic bacteria eubacterium peptostreptococcus anaerobius 1428,. The class given is functional.
Another assay deals with Clostridium perfringens. As to the kind of experiment: In vitro antimicrobial activity against anaerobic bacteria clostridium perfringens 81,. In kind it is functional.
The test system of another assay is Eikenella corrodens. As to the kind of experiment: In vitro antimicrobial activity against anaerobic bacteria bacteroides corrodens 1874. The class given is functional.
For assay [26], the system named is Bacteroides fragilis. As to the kind of experiment: In vitro antimicrobial activity against anaerobic bacteria bacteroides fragilis 1936B,. In kind it is functional.
The test system of another assay is Clostridioides difficile. As to the kind of experiment: In vitro antimicrobial activity against anaerobic bacteria Clostridium difficile 2994. The class given is functional.

Broadly, the ED50 is the dose that gives a 50% effect, or the effect in half of the subjects. Read a low ED50 as greater potency.

≈ marks a conversion by molar mass, not a printed value.

Turning to `CC[C@H]1OC(=O)C[C@@H](O)[C@H](C)[C@@H](O[C@@H]2O[C@H](C)[C@@H](O[C@H]3C[C@@](C)(O)[C@@H](O)[C@H](C)O3)[C@H](N(C)C)[C@H]2O)[C@@H](CCN2C(=O)c3ccccc3C2=O)C[C@@H](C)C(=O)/C=C/C(C)=C/[C@@H]1CO[C@@H]1O[C@H](C)[C@@H](O)[C@@H](OC)[C@H]1OC`, the Concentration with Mus musculus [1] was 2.4 µg/mL; in the assay on Mus musculus [2] it was 1.6 µg/mL; in the assay with Mus musculus [3], 13.1 µg/mL; in the assay with Mus musculus [4], 2.2 µg/mL; in the assay with Rattus norvegicus [5], 2.1 µg/mL; in the assay on Rattus norvegicus [9], 0.5 µg/mL. In addition, the Concentration with Rattus norvegicus [10] came to 1.4 µg/mL; in the assay on Mus musculus [12] it was 6 µg/mL; in the assay with Rattus norvegicus [13], 1.4 µg/mL; with Rattus norvegicus [14], 1.6 µg/mL; in the assay on Mus musculus [15] it was 1.3 µg/mL; in the assay with Mus musculus [16], 6.9 µg/mL. In addition, the ED50 in the assay on Streptococcus pyogenes [6] was 23 mg/kg; with Streptococcus pyogenes [11] it was > 6.3 mg/kg. Besides, the MIC was > 128 µg/mL in the assay with Haemophilus influenzae; 1 µg/mL (≈ 0.955 µM) in assay [7]; > 128 µg/mL in the assay with Enterococcus faecium; 32 µg/mL (≈ 30.6 µM) with Streptococcus pneumoniae; 2 µg/mL (≈ 1.91 µM) against Streptococcus pyogenes [8]; 1 µg/mL (≈ 0.955 µM) in the assay with Staphylococcus aureus.
As to `CC[C@H]1C[C@@H](C)C(=O)/C=C/C(C)=C/[C@H](CO)[C@@H](CC)OC(=O)C[C@@H](O)[C@H](C)[C@H]1O[C@@H]1O[C@H](C)[C@@H](O)[C@H](N(C)C)[C@H]1O`, the figures for the ED50 in the assay on Streptococcus pyogenes [6] and with Streptococcus pyogenes [11] were 75 mg/kg and > 30 mg/kg, respectively. The MIC was 2 µg/mL (≈ 3.43 µM) in the assay with Cutibacterium acnes; > 8 µg/mL in the assay with Phocaeicola vulgatus; 2 µg/mL (≈ 3.43 µM) in the assay on Clostridium septicum; 32 µg/mL (≈ 54.8 µM) with Haemophilus influenzae; 8 µg/mL (≈ 13.7 µM) in assay [7]; > 8 µg/mL in assay [17]. For the same molecule, the MIC was 16 µg/mL (≈ 27.4 µM) with Enterococcus faecium; 8 µg/mL (≈ 13.7 µM) in the assay with Streptococcus pneumoniae; 0.5 µg/mL (≈ 0.857 µM) with Chlamydia trachomatis; 2 µg/mL (≈ 3.43 µM) in the assay with Collinsella aerofaciens; > 8 µg/mL against Bacteroides fragilis [18]; > 8 µg/mL in assay [19]. In addition, the MIC was > 8 µg/mL in [20]; 8 µg/mL (≈ 13.7 µM) with Streptococcus pyogenes [8]; > 8 µg/mL in assay [21]; > 8 µg/mL against Fusobacterium; 4 µg/mL (≈ 6.85 µM) in the assay with Staphylococcus aureus; > 8 µg/mL against Bacteroides fragilis [22]. The MIC is 8 µg/mL (≈ 13.7 µM) in assay [23]; > 8 µg/mL in the assay on Anaerococcus prevotii; > 8 µg/mL in assay [24]; > 8 µg/mL in assay [25]; 2 µg/mL (≈ 3.43 µM) in the assay on Clostridium perfringens; > 8 µg/mL against Eikenella corrodens. Further, the MIC in the assay on Bacteroides fragilis [26] was > 8 µg/mL; in the assay with Clostridioides difficile, 2 µg/mL (≈ 3.43 µM).
As for `CC[C@H]1OC(=O)C[C@@H](O)[C@H](C)[C@@H](O[C@@H]2O[C@H](C)[C@@H](O)[C@H](N(C)C)[C@H]2O)[C@@H](CCSc2ccccc2)C[C@@H](C)C(=O)/C=C/C(C)=C/[C@@H]1CO[C@@H]1O[C@H](C)[C@@H](O)[C@@H](OC)[C@H]1OC`, the Concentration in the assay with Rattus norvegicus [5] worked out at 2.5 µg/mL; with Rattus norvegicus [9], 0.5 µg/mL; in the assay with Rattus norvegicus [10] it was 2.9 µg/mL; in the assay with Rattus norvegicus [13] it was 4.2 µg/mL; in the assay on Rattus norvegicus [14], 1.3 µg/mL. For the same molecule, the MIC in assay [7] turned out to be 0.25 µg/mL (≈ 0.289 µM); against Enterococcus faecium, 8 µg/mL (≈ 9.24 µM); with Streptococcus pneumoniae it was 2 µg/mL (≈ 2.31 µM); in the assay with Streptococcus pyogenes [8], 0.25 µg/mL (≈ 0.289 µM); against Staphylococcus aureus, 0.25 µg/mL (≈ 0.289 µM). The same molecule showed an ED50 in the assay on Streptococcus pyogenes [11] of 10 mg/kg.
